{"source": "paper PMC5519285", "about": "(Pharmacology, biochemistry, and behavior, 2017)", "key": {"[1]": {"test_system": "rats", "experiment": "Pentylenetetrazole", "type": "in vivo, rat", "conditions": "i.p.", "how_it_was_run": "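Male Sprague Dawley rats (90–110 g), test compound suspended in 1% hydroxyethylcellulose/0.05% tween 80/0.05% antifoam, given 30 mg/kg i.p. 30 min before testing. Percent of rats without clonic convulsions recorded, 5 rats/group (vehicle 20), Fisher's exact test.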"}, "[2]": {"test_system": "rats", "conditions": "cited from earlier work"}, "[3]": {"conditions": "ref Poe et al., 2016; cited from earlier work"}, "[4]": {"biological_target": "hGABAAR (α2β3γ2) (Homo sapiens, UniProt P18507+P47869)", "sequence (P47869 29-451)": "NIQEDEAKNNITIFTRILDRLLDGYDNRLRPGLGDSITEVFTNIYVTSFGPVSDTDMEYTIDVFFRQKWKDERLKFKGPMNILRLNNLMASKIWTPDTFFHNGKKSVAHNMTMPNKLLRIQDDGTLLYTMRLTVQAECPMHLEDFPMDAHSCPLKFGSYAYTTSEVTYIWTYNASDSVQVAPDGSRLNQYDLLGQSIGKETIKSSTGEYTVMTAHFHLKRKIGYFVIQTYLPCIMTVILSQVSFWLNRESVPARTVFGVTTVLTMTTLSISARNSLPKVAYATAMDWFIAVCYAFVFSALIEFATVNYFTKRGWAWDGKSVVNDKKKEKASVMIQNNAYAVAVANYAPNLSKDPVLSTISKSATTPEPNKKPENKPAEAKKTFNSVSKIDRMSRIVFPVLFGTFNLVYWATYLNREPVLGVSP", "sequence (P28472 26-473 partner)": "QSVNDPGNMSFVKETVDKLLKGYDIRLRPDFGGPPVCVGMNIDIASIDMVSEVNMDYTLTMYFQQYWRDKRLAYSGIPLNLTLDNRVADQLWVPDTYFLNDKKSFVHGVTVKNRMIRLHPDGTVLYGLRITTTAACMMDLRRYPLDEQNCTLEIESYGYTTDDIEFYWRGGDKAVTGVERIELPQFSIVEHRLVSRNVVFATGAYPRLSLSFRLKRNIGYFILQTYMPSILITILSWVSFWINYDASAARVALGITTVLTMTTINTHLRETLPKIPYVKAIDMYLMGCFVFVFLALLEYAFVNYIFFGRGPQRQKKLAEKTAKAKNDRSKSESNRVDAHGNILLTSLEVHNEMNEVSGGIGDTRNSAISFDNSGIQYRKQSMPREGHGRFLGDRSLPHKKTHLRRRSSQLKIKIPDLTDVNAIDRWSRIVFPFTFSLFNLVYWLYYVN", "sequence (P18507 40-475)": "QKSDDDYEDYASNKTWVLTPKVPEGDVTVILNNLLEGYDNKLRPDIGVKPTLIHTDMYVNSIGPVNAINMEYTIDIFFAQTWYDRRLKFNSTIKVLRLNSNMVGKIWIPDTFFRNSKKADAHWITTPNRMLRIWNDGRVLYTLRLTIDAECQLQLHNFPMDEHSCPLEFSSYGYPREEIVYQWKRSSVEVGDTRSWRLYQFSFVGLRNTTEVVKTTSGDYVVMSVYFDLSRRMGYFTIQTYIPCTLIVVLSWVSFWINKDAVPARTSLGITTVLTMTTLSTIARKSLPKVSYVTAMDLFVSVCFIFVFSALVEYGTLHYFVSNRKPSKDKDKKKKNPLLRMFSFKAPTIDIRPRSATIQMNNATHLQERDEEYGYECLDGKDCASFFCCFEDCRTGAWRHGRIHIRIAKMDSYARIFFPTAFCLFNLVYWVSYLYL", "type": "cell-based"}, "[5]": {"biological_target": "hGABAAR (α3β3γ2) (Homo sapiens, UniProt P18507+P34903)", "sequence (P34903 29-492)": "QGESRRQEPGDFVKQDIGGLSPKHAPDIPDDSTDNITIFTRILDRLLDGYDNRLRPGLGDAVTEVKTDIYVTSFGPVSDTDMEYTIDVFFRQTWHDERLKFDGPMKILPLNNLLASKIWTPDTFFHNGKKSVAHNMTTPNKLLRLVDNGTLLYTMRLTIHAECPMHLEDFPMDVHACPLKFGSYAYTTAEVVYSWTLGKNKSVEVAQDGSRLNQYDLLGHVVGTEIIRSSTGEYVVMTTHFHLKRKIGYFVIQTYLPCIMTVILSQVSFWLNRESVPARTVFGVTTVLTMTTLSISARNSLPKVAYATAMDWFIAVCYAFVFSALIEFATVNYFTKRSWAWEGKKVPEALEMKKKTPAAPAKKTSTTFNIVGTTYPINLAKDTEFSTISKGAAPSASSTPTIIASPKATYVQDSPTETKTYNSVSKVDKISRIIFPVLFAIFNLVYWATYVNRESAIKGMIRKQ", "sequence (P28472 26-473 partner)": "as the sequence (P28472 26-473 partner) above", "sequence (P18507 40-475)": "as the sequence (P18507 40-475) above", "type": "cell-based"}, "[6]": {"biological_target": "hGABAAR (α5β3γ2) (Homo sapiens, UniProt P18507+P31644)", "sequence (P31644 32-462)": "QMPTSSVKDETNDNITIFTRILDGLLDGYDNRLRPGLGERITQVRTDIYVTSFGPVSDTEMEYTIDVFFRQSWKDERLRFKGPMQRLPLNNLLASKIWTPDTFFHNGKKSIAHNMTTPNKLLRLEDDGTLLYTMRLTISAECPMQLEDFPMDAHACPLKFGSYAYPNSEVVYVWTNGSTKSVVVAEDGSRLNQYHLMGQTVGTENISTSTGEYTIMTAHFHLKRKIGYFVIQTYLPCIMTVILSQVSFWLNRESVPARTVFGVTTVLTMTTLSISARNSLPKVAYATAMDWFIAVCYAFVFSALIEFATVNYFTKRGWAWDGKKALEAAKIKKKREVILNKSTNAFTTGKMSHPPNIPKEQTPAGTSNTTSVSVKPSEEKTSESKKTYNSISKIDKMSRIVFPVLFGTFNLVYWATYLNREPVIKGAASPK", "sequence (P28472 26-473 partner)": "as the sequence (P28472 26-473 partner) above", "sequence (P18507 40-475)": "as the sequence (P18507 40-475) above", "type": "cell-based"}, "[7]": {"biological_target": "hGABAAR (α1β3γ2) (Homo sapiens, UniProt P14867+P18507)", "sequence (P14867 28-456)": "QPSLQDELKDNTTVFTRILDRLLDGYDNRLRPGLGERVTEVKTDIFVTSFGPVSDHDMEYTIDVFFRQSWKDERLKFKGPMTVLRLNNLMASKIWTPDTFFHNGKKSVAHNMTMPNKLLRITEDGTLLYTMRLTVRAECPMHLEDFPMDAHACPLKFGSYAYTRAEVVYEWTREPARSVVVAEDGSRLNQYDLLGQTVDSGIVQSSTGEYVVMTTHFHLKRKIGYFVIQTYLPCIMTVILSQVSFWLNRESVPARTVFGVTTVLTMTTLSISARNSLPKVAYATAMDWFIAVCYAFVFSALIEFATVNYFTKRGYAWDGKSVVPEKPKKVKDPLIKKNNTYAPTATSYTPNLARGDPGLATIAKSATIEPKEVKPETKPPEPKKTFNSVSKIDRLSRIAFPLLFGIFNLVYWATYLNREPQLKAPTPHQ", "sequence (P28472 26-473 partner)": "as the sequence (P28472 26-473 partner) above", "sequence (P18507 40-475)": "as the sequence (P18507 40-475) above", "type": "cell-based", "conditions": "HEK293 cells, human α1β3γ2, peak GABA EC15-evoked current"}, "[8]": {"test_system": "mice", "conditions": "ref Lewter et al., 2017; cited from earlier work"}}, "note": "Entries after “also recorded” stand apart in the source; their conditions may differ. Where two headings read alike, the source gives them in different places. Marks after values point to notes of the source that are not given here."}
{"smiles": "C#Cc1ccc2c(c1)C(c1ccccn1)=NCc1c(C(=O)OCC)ncn1-2", "note": "[HZ-166]", "values": [{"measurement": "reduction of convulsions induced by PTZ", "setting": "[1]; 30 mg/kg", "value": 60, "unit": "%"}, {"measurement": "activity in Vogel conflict test (punished drinking)", "setting": "[2]; ref Poe et al., 2016", "value": "not active"}, {"measurement": "marble-burying", "setting": "[3]", "value": "decreased marble-burying"}]}
{"smiles": "NCCCC(=O)O", "note": "[GABA]", "values": [{"measurement": "average maximum negative current amplitude", "setting": "[4]; saturating concentration of GABA, α2β3γ2", "value": 0.8, "unit": "nA"}, {"measurement": "average maximum negative current amplitude", "setting": "[5]; saturating concentration of GABA, α3β3γ2", "value": 1.0, "unit": "nA"}, {"measurement": "average maximum negative current amplitude", "setting": "[6]; saturating concentration of GABA, α5β3γ2", "value": 0.9, "unit": "nA"}]}
{"smiles": "CN1C(=O)CN=C(c2ccccc2)c2cc(Cl)ccc21", "note": "[Diazepam, diazepam]", "values": [{"measurement": "GABAA-a1 Max (%GABA)", "setting": "[7]", "value": 171.9, "unit": "%GABA"}, {"measurement": "GABAA-a2 Max (%GABA)", "setting": "[4]; HEK293 cells, human α2β3γ2, peak GABA EC15-evoked current", "value": 203.4, "unit": "%GABA"}, {"measurement": "GABAA-a3 Max (%GABA)", "setting": "[5]; HEK293 cells, human α3β3γ2, peak GABA EC15-evoked current", "value": 265.6, "unit": "%GABA"}, {"measurement": "GABAA-a5 Max (%GABA)", "setting": "[6]; HEK293 cells, human α5β3γ2, peak GABA EC15-evoked current", "value": 220.7, "unit": "%GABA"}]}
{"smiles": "CCCC(CCC)C(=O)O", "note": "[Valpro, valproic acid]", "values": [{"measurement": "Anticonvulsant Effect (percent of animals protected, no clonic convulsions)", "setting": "[1]; valproic acid 300 mg/kg, 35 mg/kg pentylenetetrazole s.c.", "value": "100 ^* percent"}]}
{"smiles": "C#Cc1ccc2c(c1)C(c1ccccn1)=NCc1c(-c3cnco3)ncn1-2", "note": "[Compound 9, 5-(8-Ethynyl-6-(pyridin-2-yl)-4H-benzo[f]imidazo[1,5-a][1,4]diazepin-3-yl)oxazole]", "values": [{"measurement": "activity in Vogel conflict test (punished drinking)", "setting": "[2]; ref Poe et al., 2016, listed as KRM-II-81", "value": "increased punished drinking; also recorded: efficacious"}, {"measurement": "acid-induced pain behaviors", "setting": "[8]", "value": "attenuated acid-induced pain behaviors"}]}
